{"data": "Published values gathered from unrelated publications", "target": "Mitogen-activated protein kinase kinase kinase 13 (MAP3K13, Homo sapiens, UniProt O43283)", "Residues used in one study (O43283 1-966)": "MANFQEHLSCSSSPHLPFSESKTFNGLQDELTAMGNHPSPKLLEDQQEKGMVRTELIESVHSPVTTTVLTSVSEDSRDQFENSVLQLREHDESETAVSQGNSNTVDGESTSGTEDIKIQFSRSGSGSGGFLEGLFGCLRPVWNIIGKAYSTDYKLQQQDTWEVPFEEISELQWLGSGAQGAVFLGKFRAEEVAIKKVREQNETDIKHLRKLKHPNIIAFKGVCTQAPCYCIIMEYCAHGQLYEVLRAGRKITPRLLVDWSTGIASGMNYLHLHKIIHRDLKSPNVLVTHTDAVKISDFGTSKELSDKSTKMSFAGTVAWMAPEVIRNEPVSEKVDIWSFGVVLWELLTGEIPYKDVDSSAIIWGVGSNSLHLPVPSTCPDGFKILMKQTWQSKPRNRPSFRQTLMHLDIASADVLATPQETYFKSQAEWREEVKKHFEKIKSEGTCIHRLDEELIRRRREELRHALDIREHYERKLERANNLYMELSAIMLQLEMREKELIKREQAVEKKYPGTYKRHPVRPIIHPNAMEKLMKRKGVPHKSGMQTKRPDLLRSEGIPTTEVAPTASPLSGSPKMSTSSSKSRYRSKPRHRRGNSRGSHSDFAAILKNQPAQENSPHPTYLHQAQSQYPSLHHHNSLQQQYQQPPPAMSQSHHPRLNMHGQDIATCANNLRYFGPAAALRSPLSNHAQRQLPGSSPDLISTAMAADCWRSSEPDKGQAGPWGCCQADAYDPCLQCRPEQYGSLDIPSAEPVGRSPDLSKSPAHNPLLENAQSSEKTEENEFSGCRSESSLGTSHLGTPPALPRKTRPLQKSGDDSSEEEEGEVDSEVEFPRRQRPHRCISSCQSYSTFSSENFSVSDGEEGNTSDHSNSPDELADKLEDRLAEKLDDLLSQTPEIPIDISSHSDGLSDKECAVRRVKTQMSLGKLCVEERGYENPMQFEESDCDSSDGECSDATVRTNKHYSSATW", "note": "Compare with care: the assays were run in different laboratories."}
{"Compound": "O=C(NCC1CCOCC1)c1n[nH]cc1NC(=O)c1c(F)cccc1F", "read-out": "binding", "method": "competition with immobilised ligand", "concentration": "1 µM", "remaining binding": "84%"}
{"Compound": "COCCOc1nc(-c2ccc(Cl)nc2)nc2c1CN(C(=O)c1ncn3ccccc13)CC2", "read-out": "cell-free assay", "method": "competition with immobilised ligand", "concentration": "0.1 µM", "remaining binding": "87%"}
{"Compound": "COc1cnc(Nc2cccc(S(N)(=O)=O)c2)nc1N1CCN(c2ccccc2)C(=O)C1", "read-out": "binding", "method": "competition with immobilised ligand", "concentration": "1 µM", "remaining binding": "100%"}
{"Compound": "COc1cc(-c2cn(C3CCc4c(F)cccc4N(CC(F)(F)F)C3=O)nn2)ccc1-n1cnc(C)c1 (centres unmarked)", "read-out": "cell-free assay", "method": "competition with immobilised ligand", "concentration": "1 µM", "remaining binding": "75%"}
{"Compound": "Cc1cnn2ncc(-c3ccnc(N(C)C)n3)c2c1", "read-out": "binding", "concentration": "1 µM", "remaining binding": "70%"}
{"Compound": "Nc1ncc2c(n1)-c1c([nH]c3ccc(C#CC4CC4)cc13)CCCC2", "read-out": "binding", "method": "competition with immobilised ligand", "concentration": "1 µM", "remaining binding": "61%"}
{"Compound": "N[C@@H]1CCN(c2nccc(-c3cnn4ncccc34)n2)C1", "read-out": "binding", "concentration": "1 µM", "remaining binding": "100%"}
{"Compound": "CC(=O)N1CCC(c2ccc(C(=O)NC(=N)N)cc2C(F)(F)F)CC1", "read-out": "cell-free assay", "method": "competition with immobilised ligand", "concentration": "1 µM", "remaining binding": "100%"}
{"Compound": "CN(C)c1ncc(F)c(-c2cnn3ncccc23)n1", "read-out": "binding", "concentration": "1 µM", "remaining binding": "90%"}
{"Compound": "CCN1CCN(Cc2ccc(C(=O)Nc3ccc(C)c(Oc4ccc5c(c4)CC(=O)N5)c3)cc2C(F)(F)F)CC1", "read-out": "binding", "method": "competition with immobilised ligand", "concentration": "1 µM", "remaining binding": "100%"}
{"Compound": "COc1ncc2cc3ccccc3nc2c1C#N", "read-out": "cell-free assay", "method": "competition with immobilised ligand", "concentration": "5 µM", "remaining binding": "92%"}
{"Compound": "O=C(c1ccc(Nc2nccc(-c3cc4ccccc4s3)n2)cc1)N1CCC(N2CCCC2)CC1", "read-out": "binding", "method": "competition with immobilised ligand", "concentration": "1 µM", "remaining binding": "68%"}
{"Compound": "C[C@H]1CCN(c2nccc(-c3cnn4ncccc34)n2)C1", "read-out": "binding", "concentration": "1 µM", "remaining binding": "62%"}
{"Compound": "O=C(O)[C@@H]1[C@@H](Cn2nnc3ccccc3c2=O)CC[C@H]1C(=O)c1ccc(OCCC2CCOCC2)cc1", "read-out": "cell-free assay", "method": "competition with immobilised ligand", "concentration": "1 µM", "remaining binding": "70%"}
{"Compound": "O=C(c1ccc(Nc2ncc(Cl)c(-c3ccc(Cl)s3)n2)cc1)N1CCC(N2CCCC2)CC1", "read-out": "binding", "method": "competition with immobilised ligand", "concentration": "1 µM", "remaining binding": "48%"}
{"Compound": "CN(C)c1nccc(-c2cnn3ncccc23)n1", "read-out": "binding", "concentration": "1 µM", "remaining binding": "85%"}
{"Compound": "COc1ccc2c(c1)O[C@H](c1ccc(OC)c(OC)c1)C[C@@H]2NC(=O)C1(c2ccc3c(c2)OC(F)(F)O3)CC1", "read-out": "cell-free assay", "method": "competition with immobilised ligand", "concentration": "1 µM", "remaining binding": "91%"}
{"Compound": "CN(C)c1nccc(-c2cnc3ncccn23)n1", "read-out": "binding", "concentration": "1 µM", "remaining binding": "76%"}
{"Compound": "C[C@H](NC(=O)c1cnc2n1[C@](C)(Cc1ccc(C#N)cc1)C(=O)N2c1cc(Cl)c(F)c(Cl)c1)C(=O)NC1(c2ccccn2)CC1", "read-out": "cell-free assay", "method": "competition with immobilised ligand", "concentration": "1 µM", "remaining binding": "100%"}
{"Compound": "O=C(NCCCN1CCOCC1)c1ccc(Nc2nccc(-c3cc4ccccc4s3)n2)cc1", "read-out": "binding", "method": "competition with immobilised ligand", "concentration": "1 µM", "remaining binding": "79%"}
